Experimental data: ChEMBL document CHEMBL4825777, “Tripeptides as Integrin-Linked Kinase Modulating Agents Based on a Protein-Protein Interaction with α-Parvin” (ACS Med Chem Lett, 2021)
One block for each compound: values may come before it. Activity calls are given as the source filed them. The calls are words filed in the database; no cut-off is given here. Non-standard residues stand in square brackets, D forms with d. Residues, ends and D or L forms follow the SMILES beside them. 2Nal = N[C@@H](Cc1ccc2ccccc2c1)C(=O)O

Assays:
[1] = target: T1, Scaffold protein ILK (Homo sapiens) (UniProt Q13418); assay: Induction of ILK (unknown origin)
T1 sequence (whole entry): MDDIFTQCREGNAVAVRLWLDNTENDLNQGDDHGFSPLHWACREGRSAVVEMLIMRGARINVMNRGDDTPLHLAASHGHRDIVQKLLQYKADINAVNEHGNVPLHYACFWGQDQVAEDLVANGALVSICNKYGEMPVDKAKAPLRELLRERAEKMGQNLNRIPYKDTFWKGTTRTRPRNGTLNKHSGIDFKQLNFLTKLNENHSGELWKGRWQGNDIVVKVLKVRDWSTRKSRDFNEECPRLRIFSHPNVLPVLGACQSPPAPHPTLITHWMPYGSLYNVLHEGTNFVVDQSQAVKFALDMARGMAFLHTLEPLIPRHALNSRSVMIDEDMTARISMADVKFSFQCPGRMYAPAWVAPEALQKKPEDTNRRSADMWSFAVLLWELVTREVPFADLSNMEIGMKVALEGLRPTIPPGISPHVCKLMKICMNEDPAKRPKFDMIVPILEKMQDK

[2] = target: T1, Scaffold protein ILK (Homo sapiens); assay: Modulation of ILK in human mesangial cells assessed as reduction in GSK-3beta phosphorylation at ser9 residue at 50 uM measured upto 90 mins by Western blot analysis; format: cell-based; conditions: Mesangial cell, time min <=90
[3] = Cytotoxicity against human mesangial cells assessed as reduction in cell viability at 1 to 100 uM incubated for 24 hrs by MTT assay; format: cell-based; conditions: dose 1-100 µM
Mesangial cell [4] = assay: Induction of F-actin polymerization in human mesangial cells assessed as F-actin levels at 50 uM measured after 24 hrs by Alexa 568-phalloidin based confocal microscopy; conditions: filed as activator
How it was run: (§1)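 Human mesangial cells incubated 24 h with compound at 50 μM, or with buffer as control. Cells stained with Alexa 568 phalloidin and F-actin examined by confocal microscopy. F-actin amount measured in three independent assays; mean ± SEM expressed as percent of control values; p < 0.05 vs control.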

Mesangial cell [5] = assay: Induction of F-actin polymerization in human mesangial cells ILK siRNA assessed as increase in phalloidin content at 50 uM measured after 24 hrs by Alexa 568-phalloidin based confocal microscopy relative to control; conditions: filed as activator
How it was run: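 Human mesangial cells transfected with ILK siRNA, or scrambled siRNA as transfection control; cells then held in buffer (control) or compound at 50 μM for 24 h. Stained with Alexa 568 phalloidin and imaged by confocal microscopy. F-actin quantified in three independent assays; mean ± SEM as percentage vs control, p < 0.05 vs control.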

[6] = target: T1, Scaffold protein ILK (Homo sapiens); assay: Modulation of ILK in human mesangial cells assessed as reduction in AKT phosphorylation at Ser473 residue at 50 uM measured upto 90 mins by Western blot analysis; format: cell-based; conditions: Mesangial cell, time min <=90
Mesangial cell [7] = assay: Induction of F-actin polymerization in human mesangial cells assessed as increase in F-actin levels measured after 24 hrs by Alexa 568-phalloidin based confocal microscopy; how it was run: as §1
[8] = target: T1, Scaffold protein ILK (Homo sapiens); assay: Inhibition of ILK (unknown origin)

SMILES: COC(=O)[C@@H](NC(=O)[C@H](C)NC(=O)[C@H](Cc1ccc(O)cc1)NC(C)=O)C(C)C (Ac-Tyr-Ala-Val-OMe)
- Activity [1]: inactive

SMILES: COC(=O)[C@@H](NC(=O)[C@H](Cc1ccccc1)NC(=O)[C@H](C)NC(C)=O)C(C)C (Ac-Ala-Phe-Val-OMe)
- Activity [3]: Non-Toxic
- Activity [1]: inactive
- Activity (Mesangial cell [5]): 59%

SMILES: COC(=O)[C@H](CO)NC(=O)[C@H](Cc1ccc2ccccc2c1)NC(=O)[C@H](Cc1ccc(O)cc1)NC(C)=O (Ac-Tyr-[2Nal]-Ser-OMe)
- Activity [1]: inactive
- inhibition [8]: Active

Second part, led by results:

- Activity [1]: inactive
SMILES: COC(=O)[C@H](C)NC(=O)[C@H](Cc1ccccc1)NC(=O)[C@H](Cc1ccc(O)cc1)NC(C)=O (Ac-Tyr-Phe-Ala-OMe)

- Activity [2]: inactive
- Activity [1]: inactive
- Activity [6]: inactive
SMILES: COC(=O)[C@@H](NC(=O)[C@H](Cc1ccccc1)NC(=O)[C@H](Cc1ccc(O)cc1)NC(C)=O)C(C)C (Ac-Tyr-Phe-Val-OMe)
- Activity [3]: Non-Toxic
- Activity (Mesangial cell [4]): Active
- Activity (Mesangial cell [5]): 100%

- Activity [1]: inactive
SMILES: COC(=O)[C@H](CO)NC(=O)[C@H](Cc1ccccc1)NC(=O)[C@H](Cc1ccc(O)cc1)NC(C)=O (Ac-Tyr-Phe-Ser-OMe)

- Activity [1]: inactive
SMILES: CC(=O)N[C@@H](Cc1ccc(O)cc1)C(=O)N[C@@H](Cc1ccccc1)C(=O)N[C@H](C(=O)O)C(C)C (Ac-Tyr-Phe-Val-OH)
- Activity (Mesangial cell [7]): inactive

- Activity [1]: inactive
- inhibition [8]: Active
SMILES: COC(=O)[C@@H](NC(=O)[C@H](Cc1ccc2ccccc2c1)NC(=O)[C@H](Cc1ccc(O)cc1)NC(C)=O)C(C)C (Ac-Tyr-[2Nal]-Val-OMe)
